p97 inhibitor: inhibitors of human p97 ATPase, primary screen, biochemical; Transitional endoplasmic reticulum ATPase (Homo sapiens), P55072; recombinant p97 ATPase, Kinase-Glo ATP luminescence, 3 h; inhibition, % at 8 µM; 0.42% of 220,000 active; AID 1481, 2009; in the data active means inhibition above about 15%;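 further: 0% = DMSO vehicle and 100% = wells lacking enzyme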
Target sequence (P55072 whole entry, looked up): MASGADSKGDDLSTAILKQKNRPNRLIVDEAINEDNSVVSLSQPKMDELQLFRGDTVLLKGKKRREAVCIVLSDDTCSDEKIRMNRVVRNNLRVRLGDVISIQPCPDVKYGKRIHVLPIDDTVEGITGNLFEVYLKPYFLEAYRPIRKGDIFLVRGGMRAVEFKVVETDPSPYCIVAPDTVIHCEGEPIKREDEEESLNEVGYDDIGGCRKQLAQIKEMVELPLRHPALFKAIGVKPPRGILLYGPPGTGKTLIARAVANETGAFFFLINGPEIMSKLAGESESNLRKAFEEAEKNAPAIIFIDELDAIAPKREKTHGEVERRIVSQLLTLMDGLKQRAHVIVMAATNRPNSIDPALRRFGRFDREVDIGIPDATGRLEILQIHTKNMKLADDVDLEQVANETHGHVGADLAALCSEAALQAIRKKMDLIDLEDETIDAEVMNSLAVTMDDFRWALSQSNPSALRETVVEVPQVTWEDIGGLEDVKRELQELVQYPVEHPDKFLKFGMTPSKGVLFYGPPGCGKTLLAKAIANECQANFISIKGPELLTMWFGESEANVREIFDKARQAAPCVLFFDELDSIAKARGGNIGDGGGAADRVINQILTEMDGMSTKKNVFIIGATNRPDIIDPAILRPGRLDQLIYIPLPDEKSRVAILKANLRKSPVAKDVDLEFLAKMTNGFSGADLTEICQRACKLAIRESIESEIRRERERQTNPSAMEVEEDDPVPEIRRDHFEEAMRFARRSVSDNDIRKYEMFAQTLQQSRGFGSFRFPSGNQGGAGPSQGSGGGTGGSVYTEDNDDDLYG
PKD1 inh: inhibitors of human PKD1 kinase, biochemical, fluorescence polarization; 0.056% of 200,000 active; Serine/threonine-protein kinase D1 (Homo sapiens), Q15139; inhibition, % (no concentration beside the values); PKD1 kinase fluorescence polarization assay; in the data active means inhibition above about 50%
RBBP9 inh: human RBBP9 inhibitors, primary screen, biochemical, fluorescence polarization, FP-Rh probe, HTS; 0.2% of 220,000 active; Serine hydrolase RBBP9 (Homo sapiens), O75884; recombinant RBBP9; inhibition, % at 7.94 µM;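 active means inhibition above the campaign mean of all tested compounds plus 3 SD, cut at about 14% in these data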;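 further: plate controls were DMSO wells with RBBP9 for no effect and wells lacking RBBP9 protein for full effect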
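System: RBBP9 protein / Quantity: 2.5 µM RBBP9 dispensing solution, before mixing / Also added: Serine-hydrolase probe FP-Rh, 375 nM pre-mixing / Dosing: 7.94 µM single dose, 0.794% DMSO / Timing: enzyme-compound preincubation 30 min, then probe labeling 45 min, 25 °C / Signal: FP readout at 525/598 nm / Controls: DMSO-treated enzyme wells and wells lacking RBBP9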
Hsp70 act: Hsp70 transcriptional activators, primary screen, cell-based, HeLa, Hsp70 promoter luciferase, luminescence, 10 µM; activation, % at 10 µM; AID 1203, 2008; HeLa Hsp70 promoter luciferase reporter; scaled: vehicle 0, proteasome-inhibitor control 100%; 0.04% of 200,000 active;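 active means activation above the mean across all tested compounds plus 3 SD, cutoff set per campaign, cut at about 5.5% in these data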;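 further: 100% = MG132 at 30 µM as the positive control and 0% = DMSO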
PP5 primary: PP5 phosphatase inhibitors, primary screen, biochemical, fluorescence. Serine/threonine-protein phosphatase 5 (Homo sapiens), P53041. purified PP5c, OMFP substrate fluorescence. inhibition, % at 6.7 µM. 0.18% of 320,000 active;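 active means inhibition above the campaign's mean inhibition across all tested compounds plus 3 SD, cut at about 9.5% in these data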;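 further: 0% = DMSO only and 100% = 100 µM cantharidin control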
PP1 inh: PP1-alpha phosphatase inhibitors, primary screen, counter-screen for PP5 inhibitor project, biochemical, fluorescence, OMFP substrate, single point. purified PP1alpha. AID 2235, 2010. Serine/threonine-protein phosphatase PP1-alpha catalytic subunit (Homo sapiens), P62136. 0.9% of 320,000 active. inhibition, % at 6.7 µM;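 active means inhibition above the mean inhibition of all tested compounds plus 3 SD, computed separately for each screening campaign, cut at about 15% in these data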
PP1 confirm: PP1 phosphatase inhibitors, confirmation, biochemical, fluorescence, OMFP substrate, triplicate; shares compounds with PP1 inh; purified PP1alpha; inhibition, % at 6.7 µM; 52% of 1,900 active; AID 2358, 2010;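 active means mean PP1 inhibition above a set limit taken from the earlier primary screen, cut at about 15% in these data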
PP5 counter: PP5 phosphatase inhibition by PP1 hits, confirmation, counter-screen for PP1 inhibitor project, biochemical, fluorescence, triplicate | shares compounds with PP1 inh | AID 2360, 2010 | purified PP5c, OMFP fluorescence | 4% of 1,900 active | inhibition, % at 6.7 µM;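 active means mean PP5 inhibition over triplicate wells above about 9.5% taken from the earlier PP1 screen, limit read from the data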
Starred values were filed as active, the others as inactive; / = no result shown. Shown are actives, neighbours in structure and some others; about 1.5% of the full set was active somewhere.

SMILES	p97 inhibitor	PKD1 inh	RBBP9 inh	Hsp70 act	PP5 primary	PP1 inh	PP1 confirm	PP5 counter
Cc1[nH]n2c(=O)cc(-c3ccc([N+](=O)[O-])cc3)nc2c1-c1ccccc1	-2	1	5	-1	1	45*	35*	2
O=C(CSc1nnc2c(n1)[nH]c1ccc(F)cc12)Nc1ccccc1F	/	/	/	/	1	-1	/	/
CCCOc1ccc(/C(O)=C2/C(=O)C(=O)N(c3ccccn3)C2c2ccc(OC)cc2)cc1C (stereo unspecified)	/	/	/	/	-1	31*	23*	-3
COc1ccc(S(=O)(=O)c2c(C)c(NS(=O)(=O)c3ccccc3)cc(C)c2O)cc1	-4	-5	2	0	4	21*	0	1
NNC(=O)c1ccc(COc2ccc3c(c2)CCC3)cc1	-2	3	-10	0	3	2	/	/
CC1(C)COCN1S(=O)(=O)c1ccc(C(=O)Nc2nnc(-c3ccc(Cl)s3)o2)cc1	3	-6	3	0	2	12	/	/
Cc1noc(/C=C/c2ccco2)c1S(=O)(=O)N1CCC(C(=O)N(C)Cc2ccccc2)CC1	3	-3	-10	0	4	19*	11	0
CC(=O)c1c(C)[nH]c(C(=O)OCC(=O)NCc2ccc3c(c2)OCO3)c1C	/	/	/	/	0	1	/	/
COc1cccc(NC(=O)c2nnn(CC(=O)Nc3cc(C)cc(C)c3)c2N)c1	/	/	/	/	4	5	/	/
COc1ccccc1C1CN=NC12CCCc1ccccc1C2=O (stereo unspecified)	2	7	-1	1	1	0	/	/
CC(Sc1nncs1)C(=O)NC1CCCCC1C (stereo unspecified)	/	/	/	/	3	-2	/	/
CSCCC(NC(=O)COc1ccccc1)C(=O)OCC(=O)c1ccccc1 (stereo unspecified)	/	/	/	/	0	60*	-2	-3
O=C(Nc1nc(-c2ccco2)c(-c2ccco2)s1)c1c(F)cccc1Cl	/	/	/	/	-1	4	/	/
COc1cc2c(cc1OC)CN(c1nc(CN3CCCCC3)nc3sc4c(c13)CCCC4)CC2	2	-10	-7	0	4	18*	-2	-5
CC(O)c1ccc(-n2cnnn2)cc1 (stereo unspecified)	5	-17	0	0	0	8	/	/
COc1cc(C(=O)NCC(=O)N/N=C(C)\C=C\c2ccccc2)cc(OC)c1OC	3	-2	-6	0	2	0	/	/
CCN(CC)S(=O)(=O)c1ccc(N2CCCC2)c(NC(=O)CN2C(=O)NC3(CCCC3)C2=O)c1	/	/	/	/	1	21*	1	-5
O=C(CN1CCN(S(=O)(=O)c2cccc(F)c2)CC1)NCC1(N2CCOCC2)CCCCC1	/	/	/	/	-1	-2	/	/
COc1cccc(C2C3=C(N=c4s/c(=C\c5ccc(OCC(=O)O)cc5)c(=O)n42)c2ccccc2CC3)c1 (stereo unspecified)	-1	/	-20	/	2	23*	7	-2
CN(c1ccccc1)S(=O)(=O)c1ccc(C(=O)Nc2nnc(-c3ccco3)o2)cc1	2	-6	-3	0	6	22*	20*	2
Cc1nc2ccccc2c2c1C(=O)NC2=O	3	/	-2	/	3	-2	/	/
Nc1c(S(=O)(=O)O)cc(NC(=O)c2ccccc2)c2c1C(=O)c1ccccc1C2=O	/	/	/	/	7	31*	18*	2
O=C(O)c1ccccc1-c1nc2ccccc2c(=O)n1O	2	-7	-13	0	4	25*	30*	1
CCOC(=O)c1[nH]c2ccc(Br)cc2c1NC(=O)CNC	1	-2	1	0	-1	1	/	/
COc1cc([N+](=O)[O-])cc(/C=N/NC(=O)C(C)Nc2cccc3ccccc23)c1O (stereo unspecified)	-3	5	-2	0	2	23*	33*	-2
SMILES	p97 inhibitor	PKD1 inh	RBBP9 inh	Hsp70 act	PP5 primary	PP1 inh	PP1 confirm	PP5 counter
CN(C)/C=C1\SC(=S)N(N2C(=O)C3C4C=CC(C4)C3C2=O)C1=O (stereo unspecified)	2	-6	-3	0	0	-2	/	/
COC(=O)c1cccc(NC(=O)CCc2c(C)noc2C)c1	/	/	/	/	1	-2	/	/
Cc1cc(=O)[nH]c(N/N=C/c2ccc(OC(=O)c3ccco3)cc2)n1	4	-12	-6	0	1	0	/	/
Fc1ccc(-[n+]2nc(Nc3ccccc3)sc2-c2c3ccccc3cc3ccccc23)cc1	/	/	/	/	2	22*	5	1
Cc1ccc(-n2c(C)cc(C(=O)COC(=O)c3ccc[nH]c3=O)c2C)cc1C	-2	4	-10	0	0	21*	16*	-5
CCCCCCN(C(=O)CCCCCN1C(=O)NC(c2ccc(-c3ccccc3)cc2)C(C(=O)OCc2ccccc2)=C1C)C(C(=O)NCCCC)c1ccc(OCC(=O)OC)c(C(=O)OC)c1 (stereo unspecified)	/	/	/	/	-1	38*	21*	-4
CC(OC(=O)c1cccc(S(=O)(=O)N2CCCC2)c1)C(=O)NC1CCCCC1C (stereo unspecified)	/	/	/	/	0	-12	/	/
CCCc1nc(C)c2c(=O)[nH]c(-c3cc(S(=O)(=O)N4CCN(CC)CC4)ccc3OCC)nn12	/	/	/	/	1	1	/	/
O=C(Nc1ccc(S(=O)(=O)Nc2nccs2)cc1)c1ccc(N2C(=O)c3ccccc3C2=O)cc1	1	-3	-14	0	-2	28*	15	-1
COC(=O)c1ccc(/C=C/c2ccc3cccc(OC(C)=O)c3n2)cc1	7	2	0	0	1	20*	21*	-4
COc1ccc(S(=O)(=O)c2c(N)n(Cc3ccco3)c3nc4ccccc4nc23)cc1	9	2	-5	0	-2	19*	10	0
